# From ChEMBL document CHEMBL2407075, “Sulphonamido-quinoxalines: search for anticancer agent” (Eur J Med Chem, 2013)
# Key:
# Format in all cases: functional
# [1] = system: MDA-MB-435; assay: Growth inhibition of human MDA-MB-435 cells assessed as cell growth at 10^-8 M after 48 hrs by sulforhodamine B assay; details: MDA-MB-435, 48 h, read-out: Activity
# [2] = system: K562; assay: Growth inhibition of human K562 cells assessed as cell growth at 10^-7 M after 48 hrs by sulforhodamine B assay; details: K562, 48 h, read-out: Activity
# [3] = system: HOP-62; assay: Growth inhibition of human HOP62 cells assessed as cell growth at 10^-7 M after 48 hrs by sulforhodamine B assay; details: HOP-62, 48 h, read-out: Activity
# Outline: (§1)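 Five-dose screen at NCI. Cells in RPMI 1640 with 5% FBS and 2 mM L-glutamine, seeded at 5000–40,000 cells/well and grown 24 h at 37 °C, 5% CO2 before dosing, with time-zero plates TCA-fixed. Drug diluted from DMSO stock to 0.01, 0.1, 1, 10 and 100 µM final, 48 h. Cells fixed with cold TCA (10% final), stained with 0.4% SRB and read at 515 nm. Percent growth from Tz, control and test absorbances; GI50, TGI and LC50 from dose-response curves.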
# [4] = system: PC-3; assay: Growth inhibition of human PC3 cells assessed as cell growth at 10^-6 M after 48 hrs by sulforhodamine B assay; details: PC-3, 48 h, read-out: Activity
# [5] = system: HT-29; assay: Growth inhibition of human HT-29 cells assessed as cell growth at 10^-4 M after 48 hrs by sulforhodamine B assay; details: HT-29, 48 h, read-out: Activity; outline: as §1
# [6] = system: SK-OV-3; assay: Growth inhibition of human SKOV3 cells assessed as cell growth at 10^-5 M after 48 hrs by sulforhodamine B assay; details: SK-OV-3, 48 h, read-out: Activity
# [7] = system: MDA-MB-231; assay: Growth inhibition of human MDA-MB-231 cells assessed as cell growth at 10^-7 M after 48 hrs by sulforhodamine B assay; details: MDA-MB-231, 48 h, read-out: Activity
# [8] = system: HOP-62; assay: Growth inhibition of human HOP62 cells assessed as cell growth at 10^-8 M after 48 hrs by sulforhodamine B assay; details: HOP-62, 48 h, read-out: Activity; outline: as §1
# [9] = system: NCI-H522; assay: Growth inhibition of human NCI-H522 cells after 48 hrs by sulforhodamine B assay; details: NCI-H522, 48 h; for CC50: read-out: LC50 (the source's name)
# Outline: (§2)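 Adherent cells in RPMI 1640 with 5% FBS and 2 mM L-glutamine were plated at 5000–40,000 cells/well and grown 24 h. Five concentrations (0.01–100 µM, DMSO stock) were added for 48 h at 37 °C. Cells were fixed with cold TCA (10% final) and stained with SRB, read at 515 nm. GI50 came from log concentration–growth curves against time-zero and control plates.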
# [10] = system: PC-3; assay: Growth inhibition of human PC3 cells after 48 hrs by sulforhodamine B assay; details: PC-3, 48 h; for CC50: read-out: LC50 (the source's name); outline: as §2
# [11] = system: UACC-62; assay: Growth inhibition of human UACC62 cells assessed as cell growth at 10^-6 M after 48 hrs by sulforhodamine B assay; details: UACC-62, 48 h, read-out: Activity
# [12] = system: NCI-H322M; assay: Growth inhibition of human NCI-H322M cells assessed as cell growth at 10^-6 M after 48 hrs by sulforhodamine B assay; details: read-out: Activity
# [13] = Growth inhibition of human HCC2998 cells assessed as cell growth at 10^-8 M after 48 hrs by sulforhodamine B assay; details: HCC 2998, 48 h, read-out: Activity; outline: as §1
# [14] = system: HL-60(TB); assay: Growth inhibition of human HL-60(TB) cells after 48 hrs by sulforhodamine B assay; details: HL-60, 48 h; for CC50: read-out: LC50 (the source's name)
# Outline: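 Leukemia suspension cells in RPMI 1640 with 5% FBS and 2 mM L-glutamine were plated at 5000–40,000 cells/well and grown 24 h. Five concentrations (0.01–100 µM) were given for 48 h at 37 °C. Settled cells were fixed with 80% TCA (16% final) and SRB-stained, read at 515 nm. GI50 came from dose–response curves against time-zero and control plates.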
# [15] = system: BT-549; assay: Growth inhibition of human BT549 cells assessed as cell growth at 10^-8 M after 48 hrs by sulforhodamine B assay; details: BT-549, 48 h, read-out: Activity
# Outline: (§3)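 Five-dose NCI-60 run (0.01, 0.1, 1, 10 and 100 µM, as 10-fold dilutions from a DMSO stock made at 400× the top final level). Cells were grown in RPMI 1640 with 5% FBS and 2 mM glutamine and plated for 24 h. They were then exposed for 48 h at 37 °C and 5% CO2. TCA fixation was followed by SRB staining with A515 read-out. Percent growth was taken relative to time-zero and control plates.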
# [16] = Growth inhibition of human NCI-ADR-RES cells assessed as cell growth at 10^-5 M after 48 hrs by sulforhodamine B assay; details: read-out: Activity
# [17] = system: UACC-62; assay: Growth inhibition of human UACC62 cells assessed as cell growth at 10^-5 M after 48 hrs by sulforhodamine B assay; details: UACC-62, 48 h, read-out: Activity
# [18] = system: OVCAR-5; assay: Growth inhibition of human OVCAR5 cells assessed as cell growth at 10^-4 M after 48 hrs by sulforhodamine B assay; details: OVCAR-5, 48 h, read-out: Activity
# [19] = system: UACC-257; assay: Growth inhibition of human UACC257 cells assessed as cell growth at 10^-7 M after 48 hrs by sulforhodamine B assay; details: UACC-257, 48 h, read-out: Activity
# [20] = system: HOP-62; assay: Growth inhibition of human HOP62 cells assessed as cell growth at 10^-6 M after 48 hrs by sulforhodamine B assay; details: HOP-62, 48 h, read-out: Activity; outline: as §1
# [21] = system: SF-268; assay: Growth inhibition of human SF268 cells assessed as cell growth at 10^-7 M after 48 hrs by sulforhodamine B assay; details: SF-268, 48 h, read-out: Activity
# [22] = system: HCT-15; assay: Growth inhibition of human HCT15 cells assessed as cell growth at 10^-8 M after 48 hrs by sulforhodamine B assay; details: HCT-15, 48 h, read-out: Activity; outline: as §1
# [23] = system: OVCAR-3; assay: Growth inhibition of human OVCAR3 cells after 48 hrs by sulforhodamine B assay; details: OVCAR-3, 48 h; for CC50: read-out: LC50 (the source's name); outline: as §2
# [24] = system: COLO 205; assay: Growth inhibition of human COLO205 cells assessed as cell growth at 10^-7 M after 48 hrs by sulforhodamine B assay; details: COLO 205, 48 h, read-out: Activity; outline: as §3
# [25] = system: OVCAR-8; assay: Growth inhibition of human OVCAR8 cells assessed as cell growth at 10^-6 M after 48 hrs by sulforhodamine B assay; details: OVCAR-8, 48 h, read-out: Activity
# [26] = system: M14; assay: Growth inhibition of human M14 cells assessed as cell growth at 10^-6 M after 48 hrs by sulforhodamine B assay; details: M14, 48 h, read-out: Activity
# [27] = system: IGROV-1; assay: Growth inhibition of human IGROV1 cells assessed as cell growth at 10^-8 M after 48 hrs by sulforhodamine B assay; details: IGROV-1, 48 h, read-out: Activity
# [28] = system: NCI-H460; assay: Growth inhibition of human NCI-H460 cells assessed as cell growth at 10^-6 M after 48 hrs by sulforhodamine B assay; details: NCI-H460, 48 h, read-out: Activity
SMILES,growth at 0.01 µM [1],growth at 0.1 µM [2],growth at 0.1 µM [3],growth at 1 µM [4],growth at 100 µM [5],growth at 10 µM [6],growth at 0.1 µM [7],growth at 0.01 µM [8],CC50 [9],GI50 [10],CC50 [10],growth at 1 µM [11],growth at 1 µM [12],growth at 0.01 µM [13],GI50 [14],CC50 [14],growth at 0.01 µM [15],growth at 10 µM [16],growth at 10 µM [17],growth at 100 µM [18],also measured
O=S(=O)(Nc1ccc(Cl)cc1)c1ccc2nc(-c3ccccc3)c(-c3ccccc3)nc2c1,97%,98%,100%,63%,53%,14%,101%,96%,> 100000 nM,1470 nM,> 100000 nM,76%,98%,99%,2090 nM,> 100000 nM,98%,14%,-22%,90%,growth at 0.1 µM [19]: 99%; growth at 1 µM [20]: 105%; growth at 0.1 µM [21]: 98%; growth at 0.01 µM [22]: 100%; CC50 [23]: > 100000 nM; growth at 0.1 µM [24]: 101%; growth at 1 µM [25]: 92%; growth at 1 µM [26]: 94%; growth at 0.01 µM [27]: 102%; growth at 1 µM [28]: 94%
O=S(=O)(Nc1ccccn1)c1ccc2nc(-c3ccccc3)c(-c3ccccc3)nc2c1,99%,99%,101%,60%,24%,11%,107%,96%,> 100000 nM,1390 nM,> 100000 nM,75%,108%,99%,1710 nM,> 100000 nM,99%,-1%,-13%,99%,GI50 [9]: 1600 nM; growth at 0.1 µM [19]: 103%; growth at 1 µM [20]: 115%; growth at 0.1 µM [21]: 91%; growth at 0.01 µM [22]: 100%; GI50 [23]: 2170 nM; CC50 [23]: > 100000 nM; growth at 0.1 µM [24]: 98%; growth at 1 µM [25]: 85%; growth at 1 µM [26]: 98%; growth at 0.01 µM [27]: 103%; growth at 1 µM [28]: 94%
